# Screening data as filed in PubChem.
# In the library only some 3.6% were active in any assay of this set; here they are far more common.
# Yeast lifespan up – extends the lifespan of yeast | inhibition of the nicotinamide effect, % at 10 µM | S. cerevisiae growth with nicotinamide, OD615; deaD strain in restrictive glucose medium | actives 0.68% (n = 130,000);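 active = inhibition above a set limit, placed 3 SD over the median of all compounds, cut at about 26% in these data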;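 also: 0% = nicotinamide-treated wells and 100% = cells grown without nicotinamide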
#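 Test system: DeaD-strain S. cerevisiae / Buffer or medium: restrictive glucose medium / Also added: nicotinamide 1.5 mM / Doses: one concentration, 10 µM, DMSO 0.25% / Schedule: 48 h at 30 °C / Signal: OD615 measurement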
# Yeast growth inh – chemicals that inhibit yeast BB579 growth in restrictive medium (lifespan-shortening candidates). AID 804. S. cerevisiae BB579 growth, OD615, 48 h. actives 0.51% (n = 140,000). inhibition, % at 10 µM;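 active = inhibition above a set limit, 3 SD over the mean compound inhibition, cut at about 44% in these data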
#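 controls = amphotericin B 10 µg/mL, positive | assay system = DeaD yeast strain BB579 | schedule = 48 h compound exposure at 30 °C after 4 h preincubation | detection = OD615 turbidity measurement | medium = restrictive CSMM-D medium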
# RAM network inh – yeast RAM network inhibition; S. cerevisiae dse1pr::URA3 reporter, 5-FOA growth OD615, 2 d; analog-sensitive cbk1-as2 kinase mutant strain; inhibition, % at 50 µM; actives 1.8% (n = 190,000); AID 868;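 active = inhibition above a set limit, 3 SD over mean compound inhibition, cut at about 8.4% in these data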;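 also: 0% = DMSO-only wells with no growth and 100% = 10 µM 1-NA-PP1 full growth; inhibition rescues growth on 5-FOA so higher OD means more RAM inhibition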
# Measles CPE – protection of cells from measles virus. protection (pct of control), % at 4 µM. Measles virus-infected cells, CPE protection, absorbance. actives 1.5% (n = 140,000). AID 841; in the data active = protection mostly above about 24%, no sharp cut-off; inactive = mostly below about 26%
# * marks the source's active call; other numbers are inactive results; / = no result given.
SMILES,Yeast lifespan up,Yeast growth inh,RAM network inh,Measles CPE
CCOc1ccc(/C=C/C(=O)c2c(O)c3ccccc3oc2=O)cc1,80.3*,-71.3,2.9,4.6
O=[N+]([O-])c1ccc(Nc2nc(N/N=C\c3ccc4c(c3)OCO4)nc(N3CCCCC3)n2)cc1,12.7,-15.5,10.8*,3.2
CC(NS(=O)(=O)/C=C/c1ccccc1)c1ccccc1 (configuration not stated),/,/,-0.2,/
Cc1cccc(/C=C2\CCC(=C3SCCCS3)C2=O)c1,-9.8,-40.6,9.4*,19.4
Nc1nc(-c2ccccc2)c(N=Nc2cccc3ccccc23)s1,2.6,-38.5,4.8,11.3
COc1ccc(CCc2nnc(CCC(=O)NCc3cc(C(C)C)no3)o2)cc1,/,/,0.6,/
CCOC(=O)C1CCCN(c2ccc(NC(=O)c3snc4c(=O)[nH]c(C)nc34)cc2)C1 (configuration not stated),-6.7,-18.0,9.8*,2.9
COc1ccc(/C=N/NC(=O)c2ccc(Cn3cc([N+](=O)[O-])cn3)o2)c(OC)c1C,0.7,-12.8,9.5*,5.3
CC(=O)CSc1nc2ccccc2o1,/,-9.1,3.3,20.5
O=C(COc1ccccc1F)NCC(c1ccco1)N1CCCC1 (configuration not stated),/,/,1.0,/
CC(C)=CCCC(C)NC(=O)NC1CCCCC1 (configuration not stated),/,-6.2,-0.6,26.8*
O=[N+]([O-])c1ccc2c(c1)[nH]c(=S)n2-c1ccccc1,/,/,4.8,/
CN1CSC2=C(C#N)C(c3cccc(OCc4ccccc4)c3)CC(=O)N2C1 (configuration not stated),-11.2,-3.2,0.9,63.0*
O=C(Oc1coc(CSc2ncccn2)cc1=O)c1ccc(Br)o1,38.1*,-5.8,1.0,25.6
O=c1[nH]c(=S)[nH]c(O)c1N=Nc1ccc(-c2ccccc2)cc1[N+](=O)[O-],/,/,4.4,/
O=c1c(Cc2ccccc2)c(O)ccn1Cc1ccc2c(c1)OCO2,/,/,1.1,/
CC(O)C(NS(=O)(=O)c1ccc(Cl)cc1)C(=O)OCC(=O)c1c[nH]c2ccccc12 (configuration not stated),/,/,-0.1,/
O=c1c(-c2ccccc2)nc(-c2ccccc2)cn1O,-4.3,48.8*,0.8,18.7
O=C(NN1CCOCC1)C12CC3CC(CC(C3)C1)C2,-3.1,-31.5,0.1,6.7
CCCSc1nc(N2CCCC2)c2c(c1C#N)CC(C)(C)OC2,-15.8,-26.7,8.5*,3.1
CCSc1nc(N)c2c3c(sc2n1)CN(C)CC3,-11.2,-6.5,0.5,43.8*
COc1ccc(/C=C/C(=O)OCC(=O)NCc2ccco2)c(OC)c1,/,/,7.2,/
O=C(Cn1cc(C(F)(F)F)cc(Cl)c1=O)Nc1cc(Cl)cc(Cl)c1,/,/,6.1,/
O=C(N/N=C/c1cccc(F)c1)c1ccc(Cl)cc1,/,/,1.8,/
O=C(Nc1cccn(Cc2c(Cl)cccc2Cl)c1=O)c1ccccc1Cl,-19.8,-43.2,4.4,48.0*
SMILES,Yeast lifespan up,Yeast growth inh,RAM network inh,Measles CPE
Cc1ccccc1-n1c(SC2CCOC2=O)nnc1-c1ccncc1 (configuration not stated),/,/,0.3,/
C=C(C)CNC(=S)Nc1cccc(S(=O)(=O)NC2=NCCC2)c1,/,/,0.1,/
Cc1cc2oc(C(=O)Nc3ccc(S(=O)(=O)N4CCCC(C)C4)cc3)cc(=O)c2cc1Cl (configuration not stated),-3.1,-42.0,2.5,7.1
CCOC(=O)/C(=N\Nc1cc(Cl)ccc1Cl)N1CCOCC1,/,/,-0.2,/
CSc1ccc(S(=O)(=O)Nc2ccc3c(c2)OCCO3)cc1,-6.9,-43.7,-1.4,42.4*
Cc1nn(-c2ccc(F)cc2)c(Cl)c1/C=C/C(=O)OCC(=O)Nc1c(F)c(F)c(F)c(F)c1F,-0.6,-32.6,2.7,0.3
CCOC(=O)CSc1nc2cc(C(=O)N3CCCC3)ccc2c(=O)n1Cc1ccccc1,-7.8,-6.5,3.5,24.6*
Cc1c(O)c(S(=O)c2ccccc2)c(=O)n(-c2ccccc2)c1-c1ccccc1 (configuration not stated),60.9*,-42.3,4.2,22.6
Cc1csc(SCC(=O)NC(=O)NCCC(C)C)n1,/,/,0.5,/
CCCCn1nnc(NC(=O)c2ccc(-c3ccccc3[N+](=O)[O-])o2)n1,/,/,1.5,/
O=C(Nn1c(-c2ccncc2)nc2ccccc2c1=O)c1ccc([N+](=O)[O-])cc1Cl,/,/,-0.5,/
Cc1ccc(-n2c(C)cc(C(=O)COC(=O)c3ccc[nH]c3=O)c2C)cc1C,-12.5,99.2*,0.8,1.8
CN(c1cccc(NC(=O)CN(c2ccc(Cl)c(Cl)c2)S(=O)(=O)c2ccccc2)c1)S(C)(=O)=O,28.6*,-60.1,9.7*,7.7
Cc1cc(-c2ccco2)c(C#N)c2nc3ccccc3n12,-31.9,89.4*,4.6,0.8
CCc1cc(C=C(Cl)Cl)oc(=O)c1C,-15.8,-30.2,1.0,56.2*
CCOc1ccc(NC(=O)c2ccccc2NS(=O)(=O)c2ccc(F)cc2)c([N+](=O)[O-])c1,10.2,-41.9,10.1*,21.9
N#C/C(=C\c1c(N2CCOCC2)nc2ccccn2c1=O)S(=O)(=O)c1ccccc1,-12.2,-24.6,1.4,26.8*
CCOC(=O)CCSc1nc(C)c2cc(C)ccc2n1,-7.0,-6.8,0.1,8.3
CC1CCCN(C(=S)Nc2ccc(F)cc2)C1 (configuration not stated),/,/,0.1,/
CCCOc1ccc(N2C(=O)CC(N(CCOC34CC5CC(CC(C5)C3)C4)C(C)=O)C2=O)cc1 (configuration not stated),/,/,3.7,/
Cc1ccc(Oc2ccc(Cl)cc2NC(=O)c2ccc(F)cc2F)cc1,6.2,-29.8,8.9*,3.0
CCOC(=O)c1c(C2CC2)csc1NC(C)=O,-10.1,-6.2,-1.1,35.9*
CCn1c(/C=N/c2nc3ccccc3n2C)nc2ccccc21,34.5*,1.3,1.1,12.4
Cc1ccc(C(=S)NCS(=O)(=O)c2ccc(C)cc2)cc1,-4.6,-49.5,0.1,7.1
O=C(O)CCc1ccc(-c2cccs2)n1CCC(=O)O,-7.4,-43.9,0.5,10.7
SMILES,Yeast lifespan up,Yeast growth inh,RAM network inh,Measles CPE
CCc1cc2c(SCC(=O)C(C#N)=C3N(C)c4ccccc4N3C)ncnc2s1,-22.2,-31.2,9.0*,9.9
Cc1ccc(CC(=O)N2CCN(c3cccc(C(F)(F)F)c3)CC2)cc1,-14.6,-29.2,3.9,7.5
Cc1c(O)c(S(=O)(=O)c2ccccc2)c(=O)n(-c2ccccc2)c1-c1ccccc1,25.5,-51.7,4.6,5.5
COC(=O)c1ccc(Cn2nc(C)c(Br)c2C)cc1,-12.4,-5.1,-0.4,36.5
COc1cccc(CNCc2cccnc2)c1OCc1ccccc1,/,/,-0.2,/
C=CCn1c(C)cc(C(=O)COc2ncnc3sccc23)c1C,44.1*,-20.8,1.5,32.9
COc1ccccc1CCNC(=O)/C(=C/c1cccnc1)NC(=O)c1ccccc1,0.2,-14.7,3.4,19.7
COc1ccc(-c2nnc(SCc3c(C)noc3C)o2)cc1,/,/,-0.5,/
COc1ccc(-c2ccc(-c3noc(C)n3)c(OC)n2)cc1,-22.9,-39.8,3.8,2.6
